Source: ChEMBL document CHEMBL1649165, “Activity profile in vitro of micafungin against Spanish clinical isolates of common and emerging species of yeasts and molds” (2009)

Tests used:
Assay type in all cases: functional
Rhodotorula glutinis = test: Antimicrobial activity against Rhodotorula glutinis by broth microdilution method
Procedure, shortened: (§1)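 Nonfermentative yeast clinical isolates (Rhodotorula, Trichosporon) tested by broth microdilution. The EUCAST yeast recommendations were followed strictly, with one minor modification to improve growth. MIC was read as the endpoint.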

Candida parapsilosis = test: Antimicrobial activity against Candida parapsilosis by broth microdilution method; conditions: Lodderomyces parapsilosis
Procedure, shortened: (§2)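 Clinical isolates from human patients, tested by broth microdilution using the AFST-EUCAST reference procedure for fermentative yeasts. The MIC was read per that reference method.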

Candida albicans = test: Antimicrobial activity against Candida albicans by broth microdilution method; procedure, shortened: as §2
Naganishia albida = test: Antimicrobial activity against Cryptococcus albidus by broth microdilution method
Procedure, shortened: (§3)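 Clinical isolates of nonfermentative yeasts, tested by broth microdilution following EUCAST recommendations. The only change from that method was a minor modification to improve growth.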

Ustilago = test: Antimicrobial activity against Ustilago spp by broth microdilution method
[1] = system: Cryptococcus deneoformans; test: Antimicrobial activity against Cryptococcus neoformans var. neoformans by broth microdilution method; procedure, shortened: as §3
Debaryomyces hansenii = test: Antimicrobial activity against Candida famata by broth microdilution method; procedure, shortened: as §2
Candida orthopsilosis = test: Antimicrobial activity against Candida orthopsilosis by broth microdilution method; conditions: Lodderomyces orthopsilosis; procedure, shortened: as §2
[Candida] inconspicua = Antimicrobial activity against Candida inconspicua by broth microdilution method; conditions: Pichia inconspicua; procedure, shortened: as §2
Saccharomyces cerevisiae = test: Antimicrobial activity against Saccharomyces cerevisiae by broth microdilution method
Torulaspora delbrueckii = test: Antimicrobial activity against Candida coliculosa by broth microdilution method; procedure, shortened: as §2
Yarrowia lipolytica = test: Antimicrobial activity against Yarrowia lipolytica by broth microdilution method
Magnusiomyces capitatus = test: Antimicrobial activity against Dipodascus capitatus by broth microdilution method
Papiliotrema laurentii = test: Antimicrobial activity against Cryptococcus laurentii by broth microdilution method; procedure, shortened: as §3
Nakaseomyces glabratus = test: Antimicrobial activity against Candida glabrata by broth microdilution method; procedure, shortened: as §2
Geotrichum candidum = test: Antimicrobial activity against Galactomyces geotrichum by broth microdilution method
Trichosporon asahii = test: Antimicrobial activity against Trichosporon asahii by broth microdilution method; procedure, shortened: as §1
Trichosporon inkin = test: Antimicrobial activity against Trichosporon inkin by broth microdilution method; procedure, shortened: as §1
Pichia norvegensis = test: Antimicrobial activity against Candida norvegensis by broth microdilution method; procedure, shortened: as §2
Trichosporon = test: Antimicrobial activity against Trichosporon spp. by broth microdilution method; procedure, shortened: as §1
Trichosporon dermatis = test: Antimicrobial activity against Trichosporon dermatis by broth microdilution method; conditions: Cutaneotrichosporon dermatis; procedure, shortened: as §1
[2] = system: Meyerozyma guilliermondii; test: Antimicrobial activity against Candida guilliermondii by broth microdilution method; procedure, shortened: as §2
Wickerhamomyces anomalus = test: Antimicrobial activity against Candida pelliculosa by broth microdilution method; conditions: Hansenula anomala; procedure, shortened: as §2
[Candida] intermedia = Antimicrobial activity against Candida intermedia by broth microdilution method; conditions: Sungouiella intermedia; procedure, shortened: as §2
Trichosporon domesticum = test: Antimicrobial activity against Trichosporon mycotoxinivorans by broth microdilution method; conditions: Apiotrichum domesticum
Procedure, shortened: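 Spanish human clinical isolates were tested as nonfermentative yeasts by broth microdilution. The method strictly followed the EUCAST recommendations, with a minor modification to improve growth, and the read-out was the MIC.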

Kluyveromyces marxianus = test: Antimicrobial activity against Candida kefyr by broth microdilution method; procedure, shortened: as §2
Rhodotorula mucilaginosa = test: Antimicrobial activity against Rhodotorula mucilaginosa by broth microdilution method; procedure, shortened: as §1
[Candida] zeylanoides = Antimicrobial activity against Candida zeylanoides by broth microdilution method; conditions: Dujonia zeylanoides; procedure, shortened: as §2
Candida tropicalis = test: Antimicrobial activity against Candida tropicalis by broth microdilution method; procedure, shortened: as §2
Diutina rugosa = test: Antimicrobial activity against Candida rugosa by broth microdilution method; procedure, shortened: as §2
Pichia kudriavzevii = test: Antimicrobial activity against Candida krusei by broth microdilution method; procedure, shortened: as §2
Trichosporon jirovecii = test: Antimicrobial activity against Trichosporon jirovecii by broth microdilution method; conditions: Cutaneotrichosporon jirovecii; procedure, shortened: as §1
Clavispora lusitaniae = test: Antimicrobial activity against Candida lusitaniae by broth microdilution method; procedure, shortened: as §2
Candida metapsilosis = test: Antimicrobial activity against Candida metapsilosis by broth microdilution method; conditions: Lodderomyces metapsilosis; procedure, shortened: as §2
Trichosporon ovoides = test: Antimicrobial activity against Trichosporon ovoides by broth microdilution method; procedure, shortened: as §1
[3] = system: Kazachstania pintolopesii; test: Antimicrobial activity against Candida pintolopesii by broth microdilution method; conditions: Arxiozyma pintolopesii; procedure, shortened: as §2

OC(Cn1cncn1)(Cn1cncn1)c1ccc(F)cc1F [FLUCONAZOLE]
2 µg/mL: MIC90 (Candida tropicalis)
8 µg/mL: MIC50 (Debaryomyces hansenii) | MIC50 (Candida orthopsilosis) | MIC50 ([Candida] inconspicua) | MIC50 (Torulaspora delbrueckii) | MIC50 (Yarrowia lipolytica) | MIC50 (Pichia norvegensis) | MIC50 (Wickerhamomyces anomalus) | MIC50 ([Candida] intermedia) | MIC50 ([Candida] zeylanoides) | MIC50 (Diutina rugosa) | MIC50 (Candida metapsilosis) | MIC50 [3]
> 64 µg/mL: MIC90 (Rhodotorula glutinis) | MIC90 (Naganishia albida) | MIC90 (Ustilago) | MIC90 [1] | MIC90 (Debaryomyces hansenii) | MIC90 (Candida orthopsilosis) | MIC90 ([Candida] inconspicua) | MIC90 (Saccharomyces cerevisiae) | MIC90 (Torulaspora delbrueckii) | MIC90 (Yarrowia lipolytica) | MIC90 (Papiliotrema laurentii) | MIC90 (Geotrichum candidum) | MIC90 (Trichosporon asahii) | MIC90 (Pichia norvegensis) | MIC90 (Trichosporon) | MIC90 (Trichosporon dermatis) | MIC90 [2] | MIC90 (Wickerhamomyces anomalus) | MIC90 ([Candida] intermedia) | MIC90 (Trichosporon domesticum) | MIC50 (Rhodotorula mucilaginosa) | MIC90 (Rhodotorula mucilaginosa) | MIC90 ([Candida] zeylanoides) | MIC90 (Diutina rugosa) | MIC90 (Pichia kudriavzevii) | MIC90 (Trichosporon jirovecii) | MIC90 (Candida metapsilosis) | MIC90 (Trichosporon ovoides) | MIC90 [3]
64 µg/mL: MIC50 (Geotrichum candidum)
0.12 µg/mL: MIC50 (Candida albicans)
32 µg/mL: MIC90 (Magnusiomyces capitatus) | MIC90 (Nakaseomyces glabratus) | MIC50 (Pichia kudriavzevii)
0.5 µg/mL: MIC50 (Candida parapsilosis) | MIC90 (Kluyveromyces marxianus)
0.25 µg/mL: MIC90 (Candida albicans) | MIC50 (Kluyveromyces marxianus) | MIC50 (Candida tropicalis) | MIC50 (Clavispora lusitaniae)
1 µg/mL: MIC90 (Candida parapsilosis) | MIC90 (Clavispora lusitaniae)
4 µg/mL: MIC50 (Saccharomyces cerevisiae) | MIC50 (Nakaseomyces glabratus) | MIC50 (Trichosporon inkin) | MIC90 (Trichosporon inkin) | MIC50 [2]
16 µg/mL: MIC50 (Rhodotorula glutinis) | MIC50 (Naganishia albida) | MIC50 (Ustilago) | MIC50 [1] | MIC50 (Magnusiomyces capitatus) | MIC50 (Papiliotrema laurentii) | MIC50 (Trichosporon asahii) | MIC50 (Trichosporon) | MIC50 (Trichosporon dermatis) | MIC50 (Trichosporon domesticum) | MIC50 (Trichosporon jirovecii) | MIC50 (Trichosporon ovoides)

Nc1nc(=O)[nH]cc1F [FLUCYTOSINE]
4 µg/mL: MIC90 (Kluyveromyces marxianus) | MIC50 (Pichia kudriavzevii)
8 µg/mL: MIC90 (Pichia kudriavzevii)
16 µg/mL: MIC50 (Rhodotorula glutinis) | MIC50 (Naganishia albida) | MIC50 (Ustilago) | MIC50 [1] | MIC90 (Debaryomyces hansenii) | MIC90 (Candida orthopsilosis) | MIC90 ([Candida] inconspicua) | MIC90 (Torulaspora delbrueckii) | MIC50 (Papiliotrema laurentii) | MIC90 (Pichia norvegensis) | MIC50 (Trichosporon) | MIC50 (Trichosporon dermatis) | MIC90 (Wickerhamomyces anomalus) | MIC90 ([Candida] intermedia) | MIC50 (Trichosporon domesticum) | MIC90 ([Candida] zeylanoides) | MIC90 (Diutina rugosa) | MIC50 (Trichosporon jirovecii) | MIC90 (Clavispora lusitaniae) | MIC90 (Candida metapsilosis) | MIC50 (Trichosporon ovoides) | MIC90 [3]
32 µg/mL: MIC90 [1] | MIC50 (Trichosporon asahii)
64 µg/mL: MIC50 (Trichosporon inkin)
> 64 µg/mL: MIC90 (Rhodotorula glutinis) | MIC90 (Naganishia albida) | MIC90 (Ustilago) | MIC50 (Yarrowia lipolytica) | MIC90 (Yarrowia lipolytica) | MIC90 (Papiliotrema laurentii) | MIC90 (Trichosporon asahii) | MIC90 (Trichosporon inkin) | MIC90 (Trichosporon) | MIC90 (Trichosporon dermatis) | MIC90 (Trichosporon domesticum) | MIC90 (Trichosporon jirovecii) | MIC90 (Trichosporon ovoides)
0.5 µg/mL: MIC90 (Candida albicans) | MIC90 (Saccharomyces cerevisiae) | MIC50 (Kluyveromyces marxianus)
0.25 µg/mL: MIC90 (Candida parapsilosis) | MIC50 (Debaryomyces hansenii) | MIC50 (Candida orthopsilosis) | MIC50 ([Candida] inconspicua) | MIC50 (Torulaspora delbrueckii) | MIC90 (Nakaseomyces glabratus) | MIC90 (Geotrichum candidum) | MIC50 (Pichia norvegensis) | MIC90 [2] | MIC50 (Wickerhamomyces anomalus) | MIC50 ([Candida] intermedia) | MIC50 (Rhodotorula mucilaginosa) | MIC50 ([Candida] zeylanoides) | MIC90 (Candida tropicalis) | MIC50 (Diutina rugosa) | MIC50 (Candida metapsilosis) | MIC50 [3]
1 µg/mL: MIC90 (Magnusiomyces capitatus) | MIC90 (Rhodotorula mucilaginosa)
0.12 µg/mL: MIC50 (Candida parapsilosis) | MIC50 (Candida albicans) | MIC50 (Saccharomyces cerevisiae) | MIC50 (Magnusiomyces capitatus) | MIC50 (Nakaseomyces glabratus) | MIC50 (Geotrichum candidum) | MIC50 [2] | MIC50 (Candida tropicalis) | MIC50 (Clavispora lusitaniae)
